An excerpt weighted towards active compounds, which were near 1.5% of everything screened.
Runt-SMMHC FRET: inhibitors of RUNX1 Runt–CBFb-SMMHC binding, primary screen, biochemical, FRET, Cerulean-Runt, Venus-CBFb-SMMHC, uHTS. Cerulean-Runt/Venus-CBFb-SMMHC FRET ratio 530/480, 1 h. inhibition, % at 20 µM. 220,000 tested, 0.74% active;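 active means mean inhibition across duplicate retests at 20 µM reaching about 50%, limit read from the data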;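 further: 0% = DMSO wells and 100% = wells with excess untagged CBFb-SMMHC; inhibitors lower the FRET ratio by blocking Runt binding to CBFb-SMMHC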
Target sequence (Q01196 whole entry, looked up): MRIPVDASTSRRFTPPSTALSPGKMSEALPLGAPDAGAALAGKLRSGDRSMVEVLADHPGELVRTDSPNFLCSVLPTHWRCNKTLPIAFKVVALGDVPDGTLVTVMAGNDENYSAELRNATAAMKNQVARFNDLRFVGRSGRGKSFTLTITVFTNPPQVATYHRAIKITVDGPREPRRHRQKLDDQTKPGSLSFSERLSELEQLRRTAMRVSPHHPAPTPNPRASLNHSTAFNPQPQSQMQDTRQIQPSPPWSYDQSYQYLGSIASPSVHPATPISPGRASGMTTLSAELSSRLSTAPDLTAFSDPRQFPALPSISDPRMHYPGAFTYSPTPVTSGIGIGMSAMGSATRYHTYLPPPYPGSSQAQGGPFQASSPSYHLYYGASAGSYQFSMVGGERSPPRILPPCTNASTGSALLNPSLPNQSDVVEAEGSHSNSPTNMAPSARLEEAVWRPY
Target sequence (Q13951 whole entry, looked up): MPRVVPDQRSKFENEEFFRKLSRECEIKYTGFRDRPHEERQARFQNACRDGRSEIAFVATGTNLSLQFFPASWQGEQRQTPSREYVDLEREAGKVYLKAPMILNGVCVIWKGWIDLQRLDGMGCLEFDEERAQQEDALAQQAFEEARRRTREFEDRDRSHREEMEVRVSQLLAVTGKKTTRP
Runt-CBFb FRET: inhibitors of RUNX1 Runt–CBFb binding, primary screen, biochemical, FRET, Cerulean-Runt, Venus-CBFb, uHTS; Cerulean-Runt/Venus-CBFb FRET ratio 530/480, 1 h; Runt-related transcription factor 1 (Homo sapiens) + Core-binding factor subunit beta …; AID 1496, 2009; 220,000 tested, 0.46% active; inhibition, % at 20 µM;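 active means inhibition over about 50% at 20 µM in the single-dose screen, limit read from the data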;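 further: 0% = DMSO wells and 100% = excess unlabeled CBFb competitor control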
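test system = Cerulean-Runt domain fusion protein, energy donor | probe or stimulus = Venus-CBFb binding partner, 100 nM | incubation = two 1 h room-temperature incubations shielded from light | detection = fluorescence energy transfer, 422 nm excitation, 530/480 nm emission | measure = loss of energy transfer signal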
RanGTP-Imp inh: inhibitors of RanGTP-importin-beta interaction, primary screen, biochemical, FRET, CFP-Ran, YFP-importin-beta, homogeneous; Ran GTPase (GTP-bound) - importin-beta complex; cell-free CFP-Ran/YFP-importin-beta FRET ratio; 300,000 tested, 1.1% active; AID 2216, 2009; inhibition, % (test concentration not listed);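 active means more than half of the replicate wells show a fall in the fluorescence ratio signal beyond about 16%, limit read from the data, passing the limit was not always enough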;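 further: 0% = DMSO wells and 100% = Ran loaded with GDP instead of GTP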
Hck Nef HTS: inhibitors of Nef-activated human Hck kinase, primary screen, biochemical, Z-Lyte FRET, 384-well, Hck-YEEI. Tyrosine-protein kinase HCK (Homo sapiens), P08631. Recombinant Hck-YEEI plus Nef, Z-Lyte FRET kinase assay. inhibition, % at 20 µM. 220,000 tested, 0.68% active. AID 463187, 2010;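 active means Hck-Nef kinase inhibition above about 50%, limit read from the data; inactive means inhibition below that limit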;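 further: 0% = DMSO with Hck plus Nef and 100% = Hck alone without Nef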
CaV13 FRET inh: Disruptors of the CACNA1D IQ motif to Ca2+-dependent inactivation inhibitor domain association, primary screening, Förster resonance energy transfer in intact living … | inhibition, % at 12.3 µM | 340,000 tested, 0.098% active | HEK cells, CFP/YFP FRET ICDI-IQ, plate reader, 10 min; percent FRET-ratio fall versus neutral wells;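 active means mean replicate inhibition of at least 30% and at least 1% of replicates passing that level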;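 further: 0% = median of the neutral control wells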
* hit, by the source's call; ? = inconclusive; . = not tested or not shown; + = active, no number.

SMILES | Runt-SMMHC FRET | Runt-CBFb FRET | RanGTP-Imp inh | Hck Nef HTS | CaV13 FRET inh
O=C(Cn1c2ccc(F)cc2c2nc3n(c(=O)c21)CCS3)Nc1ccccc1F | 1.7 | -2.0 | -2.6 | 28.9 | .
COc1cc(Br)cc(C2C3=C(CCCC3=O)N(c3ccc(F)cc3)C3=C2C(=O)CCC3)c1O | 3.6 | 1.1 | -1.1 | 3.4 | -3.1
CCCCn1c(N)c(N(C)C(=O)c2cccc(-n3cnnn3)c2)c(=O)[nH]c1=O | . | . | . | . | -2.4
CC(=O)N1CCc2c(sc(NC(=O)CS(=O)(=O)c3ccc(F)cc3)c2C(N)=O)C1 | . | . | 20.9* | . | -3.7
CC1CCc2c(sc(Nc3nc4c(F)cccc4s3)c2C(N)=O)C1 (stereo unspecified) | 85.8* | 127.3* | 170.1* | 9.7 | 2.3
COc1c(Cl)cc(C(=O)O)cc1Cl | . | . | -3.2 | . | .
CCCCN(C)C1=CC2=CC(=C(C#N)C#N)CCC2CC1 (stereo unspecified) | 58.5* | 28.5 | 92.0* | -0.2 | -5.6
c1ccc(N2N=C(c3cccs3)CC2c2ccco2)cc1 (stereo unspecified) | 81.6* | 32.3 | 0.6 | 35.2 | -6.6
C/C(=N\NC(=O)c1ccc(O)cc1)c1ccc2c(c1)OCCO2 | . | . | . | . | -5.4
Cc1ccc2c(C)cc[n+](CCCS(=O)(=O)[O-])c2c1 | 0.9 | -0.6 | -1.1 | 0.7 | -5.1
Cc1ccc(S(=O)(=O)NNc2ccccc2)cc1 | 68.0* | 39.6 | -2.8 | -3.2 | -7.2
O=C1[C@H]2[C@@H](c3ccccc3)N[C@]3(CCCN(Cc4ccc(C(F)(F)F)cc4)C3=O)[C@H]2C(=O)N1Cc1ccccc1 | . | . | . | . | -9.0
CCOC(=O)CSc1nc2sc3c(c2c(=O)n1-c1ccccc1)CCN(C)C3 | . | . | 3.7 | . | -5.1
COc1ccc(N(CC(O)Cn2c(C)nc3ccccc32)S(=O)(=O)c2ccc(C)cc2)cc1 (stereo unspecified) | 2.7 | -5.4 | 3.0 | 4.1 | -5.9
CN(C)c1ccc(/C=C(\NC(=O)c2ccccc2)C(=O)NCc2cccnc2)cc1 | . | . | 7.7 | . | -7.9
CSc1nc(N)c2c(n1)OC(N)=C(C#N)C2c1cccnc1 (stereo unspecified) | 2.5 | 1.6 | 105.1* | 7.7 | -1.0
Cn1c2ccccc2c(=O)c2cc(C#Cc3ccsc3)ccc21 | . | . | 73.1* | . | -4.9
O=c1[nH]c(S)c(/C=C2\C=Nc3ccccc32)s1 | -28.9 | 30.7 | ? | -54.2 | -21.9
CCc1nnc(NC(=O)CSc2nccn2-c2cccc(C)c2)s1 | 3.1 | 1.1 | ? | 5.5 | -6.0
CN1CCC(CC(C(=O)N2CCCC2)(c2ccccc2)c2ccccc2)C1 (stereo unspecified) | . | . | . | . | -5.7
Cc1ccc2nc(=O)c(NNc3ccccc3)cnc2c1 | 1.4 | -3.2 | . | 94.3* | -5.4
COCCn1c(SCC(=O)Nc2ccc(OC)cc2OC)nc2ccccc2c1=O | . | . | 21.0* | . | -20.7
Cc1ccsc1C1NC(=O)c2c(sc3c2CCN(C)C3)N1 (stereo unspecified) | 72.7* | 106.4* | 132.2* | 5.4 | 1.8
CC(C)Oc1c(N2CCOCC2)c(=O)c1=O | -1.3 | -0.6 | -2.9 | 23.7 | -10.9
CCN1CCN(c2cc(=O)n(C3CCCCC3)c(=O)[nH]2)CC1 | -0.2 | 0.7 | ? | 5.7 | -4.1
SMILES | Runt-SMMHC FRET | Runt-CBFb FRET | RanGTP-Imp inh | Hck Nef HTS | CaV13 FRET inh
CCCN1CCN(S(=O)(=O)c2ccc3c(c2)CCC(=O)N3)CC1 | . | . | . | . | -4.8
Nc1[nH]nc2ncc3cc4ccccc4nc3c12 | -13.9 | -2.3 | -4.3 | 67.1* | 4.1
C=CCc1cccc(/C=N/NC(=O)c2ccccc2OC)c1O | 2.2 | 2.0 | 39.2* | 7.6 | -2.5
O=C1Nc2ccccc2C1=Nc1ccc(S(=O)(=O)Nc2nccs2)cc1 | 0.6 | -0.3 | -0.7 | 67.0* | -17.8
Cc1ccc(C23CC4CC(CC(CC(=O)N5CCOCC5)(C4)C2)C3)cc1 | -15.3 | -3.9 | 24.7* | -0.8 | -4.7
O=C(O)CCC(=O)N1CCN(c2nc(-c3ccccc3Cl)c3cc(Br)ccc3n2)CC1 | 85.1* | 35.7 | 30.9* | 6.2 | .
COc1ccc(S(=O)(=O)N2CCCCCC2)cc1NC(=O)CCNC(=O)c1ccc(Cl)cc1 | . | . | . | . | -4.9

Compound activity (PubChem BioAssay)
